Screening results deposited in PubChem by Johns Hopkins Ion Channel Center.
RGS4 act: RGS4 potentiators or activators, primary screen, cell-based, HEK293 M3R inducible RGS4, calcium flux; 0.92% of 310,000 active; B-score at 10 µM; carbachol calcium flux Fluo4; active compounds read low;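 active = B-score of the integrated calcium signal more than 4 SD below the library mean, with starting fluorescence not abnormally high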;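 note: negative B-score means reduced calcium response which marks RGS4 activation or potentiation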
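System: HEK293 FlpIn-TREx cells, stable M3R, doxycycline-inducible RGS4. Timing: overnight RGS4 induction, 30 min dye load 37 °C, 20 min compound RT. Also added: carbachol, ECmax concentration. Measured by: Fluo4 fluorescence kinetic imaging of calcium. Evaluation: integrated calcium ratio converted to B score.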
RGS4 inh: RGS4 inhibitors, primary screen, cell-based, HEK293 M3R inducible RGS4, calcium flux | B-score at 10 µM | 0.45% of 310,000 active | AID 463165, 2010 | Fluo-4 calcium flux; active compounds read high; triggered by carbachol at its EC20;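 active = B-score, a plate-corrected calcium signal, over three deviations above library mean, with baseline fluorescence within five deviations of library mean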;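 note: RGS4 expression induced by doxycycline in cells with stable M3 receptor; B-score is computed from the integrated fluorescence ratio over baseline after carbachol; higher B-score means a larger calcium signal and so more RGS4 inhibition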
Target sequence (P49798 whole entry, looked up): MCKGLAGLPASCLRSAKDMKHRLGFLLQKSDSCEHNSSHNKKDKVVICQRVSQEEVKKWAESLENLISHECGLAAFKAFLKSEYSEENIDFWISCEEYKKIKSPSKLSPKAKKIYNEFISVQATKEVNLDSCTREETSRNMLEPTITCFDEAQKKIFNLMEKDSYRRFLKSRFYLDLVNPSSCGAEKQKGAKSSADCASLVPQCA
MrgX1 ag: agonists of human MrgX1 receptor, primary screen, HEK293 cells, Fluo-4 calcium flux; 0.44% of 310,000 active; B-score at 10 µM; Fluo-4 calcium fluorescence, agonist mode; active compounds read high; Mas-related G-protein coupled receptor member X1 (Homo sapiens), Q96LB2; AID 588627, 2011;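 active = calcium response B-score plate-corrected fluorescence ratio at least 3 library SD, with starting fluorescence B-score inside 5 SD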
Target sequence (Q96LB2 whole entry, looked up): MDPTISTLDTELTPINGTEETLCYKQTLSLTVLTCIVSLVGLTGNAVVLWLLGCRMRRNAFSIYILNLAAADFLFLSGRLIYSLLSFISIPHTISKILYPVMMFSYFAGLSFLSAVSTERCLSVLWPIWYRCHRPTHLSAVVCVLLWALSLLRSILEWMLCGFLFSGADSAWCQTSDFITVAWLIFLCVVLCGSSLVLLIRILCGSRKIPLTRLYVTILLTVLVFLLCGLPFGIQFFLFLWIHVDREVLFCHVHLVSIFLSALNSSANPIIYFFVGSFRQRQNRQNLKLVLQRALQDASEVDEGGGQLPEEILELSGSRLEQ
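times = overnight plating, then 30 min 37 °C plus 30 min room-temperature dye loading | assay system = stable human MrgX1 HEK293 cell line | input = fifteen thousand cells per well | signal = kinetic calcium dye fluorescence, Fluo-4 NW | dosing = compound delivered in addition one of three | read-out = B-scored fluorescence response ratio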
MrgX1 antag: antagonists of human MrgX1 receptor, primary screen, HEK293 cells, Fluo-4 calcium flux | BAM8-22 antagonism; active compounds read low | 1.3% of 310,000 active | AID 588676, 2011 | Mas-related G-protein coupled receptor member X1 (Homo sapiens), Q96LB2 | B-score at 10 µM;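 active = calcium-response B-score plate-corrected more than 3 library SD below zero, starting fluorescence within 5 deviations, no agonist response on first addition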;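 note: peak minus trough fluorescence over baseline after final BAM8-22 challenge near maximal dose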
MrgX1 PAM: positive allosteric modulators of MrgX1, primary screen, HEK293 cells, Fluo-4 calcium flux. FDSS; active compounds read high. B-score at 10 µM. Mas-related G-protein coupled receptor member X1 (Homo sapiens), Q96LB2. 0.63% of 310,000 active;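 active = plate-corrected calcium response at least 3 library SD above typical, normal starting fluorescence, not activating the receptor alone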;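 note: compound read alongside a low EC10 to EC30 dose of BAM8-22 agonist; peak minus trough fluorescence over baseline measured at the second addition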
RGS4 block valid: enhanced carbachol calcium response, M3R/RGS4 cells, RGS4 inhibitor project, cell-based, validation screen, HEK293 M3R/RGS4, calcium flux; shares compounds with RGS4 inh; carbachol calcium Fluo-4 fluorescence; carbachol added at its EC20; 0 = buffer wells, 100 = carbachol control; calcium response, % at 10 µM; 65% of 1,700 active;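 active = duplicate-averaged calcium response above the buffer-only control mean plus 5 SD of those controls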;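 note: integrated fluorescence ratio F max minus min over baseline F0; higher response in RGS4-induced cells means RGS4 inhibition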
RGS4 uninduced: carbachol calcium response in non-induced M3R cells, confirmation, counter-screen for RGS4 inhibitor project, cell-based, HEK293 M3R. shares compounds with RGS4 inh. carbachol calcium Fluo-4; submaximal (EC20) carbachol stimulus; buffer wells 0%, carbachol control wells 100%. activity (percent), % at 10 µM. 20% of 1,900 active. AID 493000, 2010; call rule not given here;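 note: RGS4 induction absent so cells express M3R without RGS4; higher means more calcium signal and flags a non-specific hit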
M3R basal Ca ctr: signal in non-induced cells without carbachol, RGS4 inhibitor counter-screen | shares compounds with RGS4 inh | HEK293 M3R/RGS4 non-induced, Fluo-4 calcium, no carbachol; normalised: buffer wells 0%, carbachol wells 100% | calcium response (agonist-mode artifact), % at 10 µM | 22% of 1,900 active;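 active = duplicate-averaged calcium rise in uninduced cells above buffer wells' mean plus 5 SD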
Starred values were filed as active, the others as inactive; i = inactive; / = no result shown. Most compounds without a hit are left out; they make up all but 3.5% or so of the library.

SMILES	RGS4 act	RGS4 inh	MrgX1 ag	MrgX1 antag	MrgX1 PAM	RGS4 block valid	RGS4 uninduced	M3R basal Ca ctr
CCOC(=O)C1=C(C)N=c2s/c(=C\c3ccncc3)c(=O)n2C1c1ccc2c(c1)OCO2 (centres undefined)	i	4.7*	i	i	i	16.0%*	43.5%*	16.0%*
CCCCC1=CC2=C(c3ccco3)C(=O)C(C)(OC(=O)c3ccc(OC)cc3)C(=O)C2=CN1Cc1ccccc1 (centres undefined)	i	i	i	-5.36*	i	i	i	i
COc1ccc(C(=O)N/C(N)=N/c2nc3ccccc3o2)cc1	i	i	i	i	i	/	/	/
CC(C)c1ccc(N2C(=O)CC(Sc3ncn[nH]3)C2=O)cc1 (centres undefined)	i	i	i	i	i	/	/	/
CCOC(=O)c1c(-c2ccccc2)nc2cc(C)ccn12	i	i	i	i	i	/	/	/
CC1CCC2C(=O)N(c3ccc(C(=O)Oc4cccc5cccnc45)cc3)C(=O)C2C1 (centres undefined)	i	5.24*	i	i	i	25.0%*	i	i
Cc1csc(=O)n1CC(=O)OCC(=O)NCc1ccc(F)cc1	i	i	i	i	i	/	/	/
O=C(C1CC(=O)N(c2ccc(F)cc2)C1)N1CCC(c2nc3ccccc3[nH]2)CC1 (centres undefined)	i	i	i	i	i	/	/	/
COc1ccc(C2N(c3ccccc3)C(=S)N3CCCN23)cc1 (centres undefined)	i	i	i	i	i	/	/	/
O=C(Nc1nc(-c2ccc(F)c(F)c2)cs1)c1cc([N+](=O)[O-])ccc1N1CCOCC1	i	i	i	i	i	/	/	/
CCOc1ccc(NS(=O)(=O)c2ccc(NS(=O)(=O)c3ccc(SC)cc3)cc2)cc1	i	5.16*	i	-4.76*	i	13.0%*	32.5%*	i
CCOC(=O)c1sc(Nc2ccccc2)nc1C	i	i	i	i	i	/	/	/
O=C(NCC1CC1)Nc1cccs1	i	i	i	i	i	/	/	/
O=c1c2ccccc2nc2n1CCS2(=O)=O	i	6.19*	i	i	i	26.5%*	i	i
COC(=O)c1ccc(-n2ccnc2)cc1	i	i	i	i	i	/	/	/
COc1ccc(NCc2nnc(SCc3ccc(Cl)cc3)n2-c2ccccc2)cc1	i	7.96*	i	i	i	62.5%*	40.5%*	37.5%*
Cc1c(N=NC2=C(O)CC(C)(C)CC2=O)cc2c(c1[N+](=O)[O-])C(C)(C)CC2(C)C	i	7.39*	i	i	i	28.5%*	i	i
COC(=O)c1cc(=O)n(CCc2ccc(OC)cc2)c(=Nc2ccc(F)c(Cl)c2)s1	i	i	i	i	i	i	i	19.0%*
Cc1ccc(Nc2nc(N)nc(CN3CCN(Cc4ccc5c(c4)OCO5)CC3)n2)cc1Cl	i	6.22*	i	i	i	i	i	i
Cc1cc(NC(=O)CCC(=O)N(c2cccc(F)c2)C(C(=O)NC2CCCC2)c2ccccc2)no1 (centres undefined)	i	i	i	i	i	/	/	/
CCc1cc(-c2n[nH]c(C)c2-c2nc(C)cs2)c(O)cc1OC	i	5.32*	i	i	i	9.5%*	i	i
Nc1cc(=O)[nH]c(SCc2cccc3ccccc23)n1	i	i	i	i	i	/	/	/
Cc1onc(-c2c(F)cccc2Cl)c1C(=O)N1CCc2ccccc2C1	i	i	i	i	i	/	/	/
O=C(NCC1CCCO1)c1ccc(NS(=O)(=O)c2cccs2)cc1 (centres undefined)	i	i	i	i	i	/	/	/
COc1ccc2[nH]c(=O)c(CN(C3CCCCC3)C(c3nnnn3Cc3ccco3)C(C)C)cc2c1 (centres undefined)	i	7.63*	i	-4.55*	i	7.5%*	i	24.0%*
SMILES	RGS4 act	RGS4 inh	MrgX1 ag	MrgX1 antag	MrgX1 PAM	RGS4 block valid	RGS4 uninduced	M3R basal Ca ctr
CC(=O)OC1CC(C)N(C(=O)c2ccccc2)c2ccc(C)cc21 (centres undefined)	i	i	i	i	i	/	/	/
COc1ccc(-c2oc3ncnc(NCCCN4CCOCC4)c3c2-c2ccc(OC)cc2)cc1	i	i	i	i	i	/	/	/
COc1ccccc1-c1nnc2n1N=C(c1ccc(O)c(O)c1)CS2	i	i	i	i	i	/	i	i
COCCNC(=S)N(CCc1c(C)[nH]c2ccc(OC)cc12)Cc1cccnc1	i	i	i	i	i	/	/	/
CCOc1ccc(-c2c(C(=O)N/N=C/c3sccc3C)nnn2-c2nonc2N)cc1	i	i	i	i	i	/	/	/
COc1ccc(/C=C2/C(=O)ON=C2c2ccccc2)cc1OC	i	i	i	i	i	/	i	64.0%*
Clc1ccc(C2=Nn3c(nnc3-c3n[nH]c4c3CCC4)SC2)cc1	i	i	i	i	i	i	i	i
COc1ccccc1-n1cc(CN2CCN(C3CCCC3)C(CCO)C2)cn1 (centres undefined)	i	i	i	i	i	/	/	/
Cc1ccccc1NC(=O)Nc1ccc2c(c1)CCC2	i	i	i	i	i	/	/	/
O=S(=O)(Nc1cccc2ccccc12)c1cccs1	i	i	i	i	i	/	/	/
O=C(Nc1nnc(SCC(=O)N2CCCC2)s1)C1CC(=O)N(c2ccccc2)C1 (centres undefined)	i	i	i	i	i	/	/	/
